# Measurements from different studies.
# Protocols differ between the studies behind these lines.
# Target: Interleukin-1 receptor-associated kinase 4 (IRAK4, Homo sapiens, UniProt Q9NWZ3)
# Residues used in one study (Q9NWZ3 1-460): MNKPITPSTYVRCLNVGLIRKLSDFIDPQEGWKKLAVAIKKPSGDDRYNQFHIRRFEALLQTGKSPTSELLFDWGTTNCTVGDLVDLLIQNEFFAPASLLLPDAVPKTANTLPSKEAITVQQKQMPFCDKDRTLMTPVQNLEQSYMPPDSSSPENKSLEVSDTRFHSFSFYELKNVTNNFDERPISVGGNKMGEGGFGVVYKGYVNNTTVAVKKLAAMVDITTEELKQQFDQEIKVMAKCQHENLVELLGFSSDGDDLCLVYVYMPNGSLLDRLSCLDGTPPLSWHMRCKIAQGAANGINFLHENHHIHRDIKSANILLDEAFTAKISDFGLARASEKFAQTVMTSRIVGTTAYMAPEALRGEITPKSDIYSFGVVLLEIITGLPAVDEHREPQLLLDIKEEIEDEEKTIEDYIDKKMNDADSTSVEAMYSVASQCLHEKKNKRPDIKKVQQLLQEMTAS
Compound,effect on,action,method,tested at,measurement,result
O=C1NC(=O)c2cc(Nc3ccc(F)cc3)c(Nc3ccc(F)cc3)cc21,cell-free assay,,,0.5 µM,remaining signal,98.1%
CN(C)C1CCN(CC#Cc2nn(C3CCCC3)c3nc(NCc4ccccc4)ncc23)C1 (stereo not drawn),enzyme activity,inhibitor,FRET,1 µM,inhibition,3%
Cc1cnc(NC2CCOCC2)nc1-n1cnc(C(=O)NC(CN)c2cc(F)cc(Cl)c2)c1 (stereo not drawn),enzyme activity,inhibitor,radiometric,1 µM,remaining activity,104%
F[C@@H]1CCN(c2nccc(-c3cnn4ncccc34)n2)C1,binding,,,1 µM,remaining binding,100%
Cc1cc(C)c(-n2ccn3nc(-c4cccnc4)cc23)cc1NC(=O)c1cc(C#N)cc(S(F)(F)(F)(F)F)c1,cell-free assay,,competition with immobilised ligand,0.1 µM,remaining binding,100%
O=C(Nc1cnn(-c2csc(C(=O)NC3COC3)c2)c1)Nc1c(F)cccc1Cl,enzyme activity,inhibitor,,5 µM,remaining activity,97.8%
Cc1ccc(NC(=O)c2ccc(C)c(C(F)(F)F)c2)cc1C#Cc1nn(C2CCC(O)CC2)c2ncnc(N)c12 (stereo not drawn),cell-free assay,,,10 µM,remaining signal,101%
CN1CC(Oc2cnc(C#N)cc2-c2ccn3nc(NC(=O)C4CC4)cc3c2)C1,enzyme activity,inhibitor,,1 µM,inhibition,1%
C[C@@]1(Cc2ccc(C#N)cc2)C(=O)N(c2cc(Cl)cc(Cl)c2)c2ncc(C(=O)NC3(c4nc(C5CCC5)no4)CC3)n21,cell-free assay,,competition with immobilised ligand,1 µM,remaining binding,100%
CC/C(=N\NC(=O)NCc1cccc(O)c1)c1ccc(O)c(C)c1O,enzyme activity,inhibitor,,0.1 µM,inhibition,-0.4%
FC(F)(F)Oc1cccc(-c2cnc3ccc(-c4ccncc4)nn23)c1,enzyme activity,inhibitor,radiometric,1 µM,activity vs control,12%
Nc1ncnc2occ(-c3ccc(NC(=O)Nc4cc(C(F)(F)F)ccc4F)cc3)c12,cell-free assay,inhibitor,,20 µM,remaining signal,46%
Cc1nccc(COC(=O)N2C[C@@H]3[C@@H](CNC(=O)c4ccc5[nH]nnc5c4)[C@@H]3C2)n1,cell-free assay,,competition with immobilised ligand,1 µM,remaining binding,87%
CCN(CC)CCNC(=O)c1c(C)[nH]c(/C=C2\C(=O)Nc3ccc(F)cc32)c1C,enzyme activity,inhibitor,,10 µM,inhibition,89%
Cc1ccc(C(=O)NCc2ccsc2)cc1C#Cc1cn(C(C)C)c2ncnc(N)c12,enzyme activity,inhibitor,,1 µM,activity vs control,88%
Cn1c(=O)n(-c2ccc(C(C)(C)C#N)cc2)c2c3cc(-c4cnc5ccccc5c4)ccc3ncc21,enzyme activity,inhibitor,,10 µM,remaining activity,78%
N#CCCc1ccc2c(c1)-c1[nH]c3ccc([N+](=O)[O-])cc3c1CC(=O)N2,cell-free assay,,,0.5 µM,remaining signal,155%
CCc1ccccc1C(=O)Nc1n[nH]c2c(C)c(F)c(C3C(C#N)=C(C)N(C)C(C)=C3C#N)cc12,cell-free assay,,competition with immobilised ligand,1 µM,remaining binding,100%
COc1cc(/C=C/C(=O)CC(=O)/C=C/c2ccc(O)c(OC)c2)ccc1O,enzyme activity,inhibitor,,1 µM,activity vs control,71%
Cc1ccc(Nc2nccc(N(C)c3ccc4c(C)n(C)nc4c3)n2)cc1S(N)(=O)=O,enzyme activity,inhibitor,,0.5 µM,remaining activity,98.4%
Cc1cc(NC(=O)c2cccc3cc(-c4cccc5[nH]nc(N)c45)ccc23)ccc1F,enzyme activity,inhibitor,,0.1 µM,activity vs control,99%
CC(=O)Nc1c(C(C)=O)c(=O)n(C)c2nc(-c3ccc(Cl)cc3Cl)c(-c3ccc(Cl)cc3)cc12,cell-free assay,,competition with immobilised ligand,1 µM,remaining binding,100%
Cc1ccc(C(=O)Nc2ccc(CN3CCN(C)CC3)c(C(F)(F)F)c2)cc1C#Cc1cnc2cccnn12,enzyme activity,inhibitor,,23.5 nM,remaining activity,91%
Nc1cnc(N2CCc3cc(S(=O)(=O)Nc4c(F)cc(Cl)cc4F)cc(N4CCCC4=O)c32)nc1,cell-free assay,,competition with immobilised ligand,1 µM,remaining binding,100%
CS(=O)(=O)Nc1cccc(-c2csc(NC(=O)CSc3nc4nccnc4c(=O)n3CCc3ccccc3)n2)c1,enzyme activity,inhibitor,,10 µM,inhibition,7%
CC(C)(C)c1nc(-c2cccc(NS(=O)(=O)c3c(F)cccc3F)c2F)c(-c2ccnc(N)n2)s1,enzyme activity,inhibitor,radiometric,1 µM,remaining activity,103%
C[C@H](c1cccc(C#N)c1)n1cc(Cl)cc(C(N)=O)c1=N,cell-free assay,,competition with immobilised ligand,1 µM,remaining binding,82%
COc1cc2ncnc(Nc3ccc(Oc4ccccc4)c(C)c3C)c2cc1OC,enzyme activity,inhibitor,,1 µM,inhibition,-4%
CS(=O)(=O)N1CCCC(NC(=O)[C@H](CCC2CCCCC2)NC(=O)c2ccc(CNC(=O)c3cnc4ccccn34)cc2)C1 (stereo partly drawn),cell-free assay,,competition with immobilised ligand,0.1 µM,remaining binding,100%
O=C1Nc2ccc(Cl)cc2C1=Cc1cc(Cl)c(O)c(Cl)c1,cell-free assay,,,0.5 µM,remaining signal,101%
